Laboratory results taken from ChEMBL document CHEMBL3046812, “Synthesis, fungicidal activity, and 3D-QSAR of pyridazinone-substituted 1,3,4-oxadiazoles and 1,3,4-thiadiazoles” (2002).

System: Puccinia recondita
Assay: Antifungal activity against Puccinia recondita infected wheat leaves after 10 days relative to triadimefon
Assay type: functional
In short: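 Wheat leaves inoculated with Puccinia recondita uredospores mixed 1:10 with talcum powder, held 24 h in a moist chamber, then sprayed once dry with 0.001 M compound solutions in water/DMF (5:1, with Sorpal-144). Plants kept in greenhouse; percent disease control versus untreated pots scored 10 days after treatment. Three replicates; triadimefon reference tested at 100 ppm under identical conditions.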

Compound | inhibition (INH) [%]
Cc1cc(=O)c(-c2nnc(Nc3ccccc3F)o2)nn1-c1ccc(Cl)cc1 | 0.7
Cc1cc(=O)c(-c2nnc(Nc3ccccc3F)s2)nn1-c1ccc(Cl)cc1 | 0.5
Cc1cc(=O)c(-c2nnc(Nc3ccccc3F)o2)nn1-c1cc(Cl)c(Cl)cc1Cl | 0.9
Cc1cc(=O)c(-c2nnc(Nc3cccc(C(F)(F)F)c3)s2)nn1-c1c(Cl)cccc1Cl | 0.5
Cc1cc(=O)c(-c2nnc(Nc3ccccc3F)o2)nn1-c1ccccc1Cl | 0.8
Cc1cc(=O)c(-c2nnc(Nc3ccccc3F)s2)nn1-c1ccccc1 | 0.5
Cc1cc(=O)c(-c2nnc(Nc3ccccc3)s2)nn1-c1ccccc1Cl | 0.1
Cc1ccc(-n2nc(-c3nnc(Nc4cccc(C(F)(F)F)c4)s3)c(=O)cc2C)c(C)c1 | 0.9
Cc1cc(=O)c(-c2nnc(Nc3cccc(C(F)(F)F)c3)s2)nn1-c1ccc(Cl)cc1 | 0.6
Cc1cc(=O)c(-c2nnc(Nc3cccc(C(F)(F)F)c3)s2)nn1-c1cc(Cl)c(Cl)cc1Cl | 0.7
Cc1cc(=O)c(-c2nnc(Nc3cccc(C(F)(F)F)c3)o2)nn1-c1ccc(Cl)cc1 | 0.9
Cc1cc(=O)c(-c2nnc(Nc3ccccc3)o2)nn1-c1ccccc1Cl | 0.1
Cc1cc(=O)c(-c2nnc(Nc3ccccc3F)s2)nn1-c1c(Cl)cccc1Cl | 0.3
Cc1cc(=O)c(-c2nnc(Nc3cccc(C(F)(F)F)c3)s2)nn1-c1ccccc1Cl | 0.7
Cc1ccc(-n2nc(-c3nnc(Nc4ccccc4F)s3)c(=O)cc2C)c(C)c1 | 0.9
Cc1ccc(-n2nc(-c3nnc(Nc4ccccc4F)o3)c(=O)cc2C)c(C)c1 | 0.8
Cc1cc(=O)c(-c2nnc(Nc3ccccc3)s2)nn1-c1ccc(Cl)cc1Cl | 0.2
Cc1cc(=O)c(-c2nnc(Nc3ccccc3F)s2)nn1-c1ccc(Cl)cc1Cl | 0.8
Cc1cc(=O)c(-c2nnc(Nc3ccccc3F)o2)nn1-c1c(Cl)cccc1Cl | 0.8
Cc1cc(=O)c(-c2nnc(Nc3ccccc3F)s2)nn1-c1cc(Cl)c(Cl)cc1Cl | 0.6
Cc1cc(=O)c(-c2nnc(Nc3cccc(C(F)(F)F)c3)s2)nn1-c1ccc(Cl)cc1Cl | 0.9
Cc1cc(=O)c(-c2nnc(Nc3cccc(C(F)(F)F)c3)s2)nn1-c1ccccc1 | 0.6
Cc1cc(=O)c(-c2nnc(Nc3ccccc3F)o2)nn1-c1ccccc1 | 0.9
COc1ccc(Nc2nnc(-c3nn(-c4ccc(Cl)cc4)c(C)cc3=O)o2)cc1 | 0.8
Cc1cc(=O)c(-c2nnc(Nc3ccccc3F)s2)nn1-c1ccccc1Cl | 0.1
Cc1ccc(-n2nc(-c3nnc(Nc4cccc(C(F)(F)F)c4)o3)c(=O)cc2C)c(C)c1 | 0.7
Cc1cc(=O)c(-c2nnc(Nc3cccc(C(F)(F)F)c3)o2)nn1-c1ccccc1Cl | 0.9
